16 compounds from PubChem BioAssay can be followed below.

Assay [1] can be described thus: reducers of endogenous Her2 protein level, primary screen, SKBR3 breast tumor cells, AlphaScreen, ATP viability (AID 461;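 active means Her2 level under about 52% in both replicate screens, with viability over 70% of control, limit read from the data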;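 on Her2 level: lower value means less Her2 protein in the cells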;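 on viability: percent of carrier control wells set as 100% viability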). To be noted: 18-24 h, measured here: SKBR3 viability, ATP luminescence, at 10 µM. Background: Alpha assays give light when donor and acceptor beads are brought close together.
The target of assay [2] is Receptor tyrosine-protein kinase erbB-2 (Homo sapiens) (UniProt P04626). The description is as above. The note with it: 18-24 h, at 10 µM, stronger effect = lower value.
Receptor tyrosine-protein kinase erbB-2 (Homo sapiens), sequence (P04626 whole entry, looked up): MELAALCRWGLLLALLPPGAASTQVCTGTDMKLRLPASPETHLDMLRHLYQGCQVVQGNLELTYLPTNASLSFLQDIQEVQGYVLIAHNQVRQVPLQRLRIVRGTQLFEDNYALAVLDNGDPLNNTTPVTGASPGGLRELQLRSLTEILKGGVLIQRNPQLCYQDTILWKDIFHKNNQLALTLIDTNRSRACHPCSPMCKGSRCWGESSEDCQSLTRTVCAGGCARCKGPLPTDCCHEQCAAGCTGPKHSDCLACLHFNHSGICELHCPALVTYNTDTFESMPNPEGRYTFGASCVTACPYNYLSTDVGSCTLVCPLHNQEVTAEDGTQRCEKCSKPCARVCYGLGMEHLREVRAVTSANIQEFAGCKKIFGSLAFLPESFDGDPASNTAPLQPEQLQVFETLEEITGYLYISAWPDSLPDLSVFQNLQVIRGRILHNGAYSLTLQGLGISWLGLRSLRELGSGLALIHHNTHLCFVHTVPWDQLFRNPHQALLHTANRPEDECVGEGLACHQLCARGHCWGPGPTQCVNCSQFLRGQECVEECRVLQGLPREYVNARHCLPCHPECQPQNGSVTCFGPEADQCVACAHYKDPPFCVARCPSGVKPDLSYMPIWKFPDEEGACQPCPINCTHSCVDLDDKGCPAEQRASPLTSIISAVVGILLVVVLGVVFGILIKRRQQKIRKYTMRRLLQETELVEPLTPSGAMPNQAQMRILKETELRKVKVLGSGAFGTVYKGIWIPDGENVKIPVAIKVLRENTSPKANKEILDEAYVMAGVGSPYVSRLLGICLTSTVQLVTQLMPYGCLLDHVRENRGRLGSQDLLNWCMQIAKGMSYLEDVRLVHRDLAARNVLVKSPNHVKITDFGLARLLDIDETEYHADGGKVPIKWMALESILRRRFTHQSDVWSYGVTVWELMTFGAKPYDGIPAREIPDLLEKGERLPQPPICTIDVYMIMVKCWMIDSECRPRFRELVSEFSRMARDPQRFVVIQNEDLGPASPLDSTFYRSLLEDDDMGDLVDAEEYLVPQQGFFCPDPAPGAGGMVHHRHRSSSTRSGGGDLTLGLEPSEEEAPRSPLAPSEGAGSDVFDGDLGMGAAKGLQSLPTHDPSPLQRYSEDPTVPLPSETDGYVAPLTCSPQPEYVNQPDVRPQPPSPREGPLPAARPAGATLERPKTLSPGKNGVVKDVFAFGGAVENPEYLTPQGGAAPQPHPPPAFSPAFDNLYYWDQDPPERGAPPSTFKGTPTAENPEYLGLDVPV
The nature of assay [3]: SK-BR-3 cell growth inhibitors, pilot screen, 24 h, human (AID 572;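 active means viability at or below 10% of carrier control in both of two separate runs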;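 further: compound exposure lasted between 18 and 24 h rather than exactly 24 h; 100% = carrier-treated control wells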). The note with it: SK-BR-3 viability, CellTiter-Glo luminescence, at 10 µM, stronger effect = lower value. For orientation: ATP-based viability assays read luminescence as a measure of living cells.
The nature of assay [4]: HUVEC growth inhibition – cell-based, human, primary screen (AID 575;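 active means viability at or below 30% in both replicate assays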;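 further: 100% = median of untreated cell wells with 0.1% DMSO on each plate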). To be noted: HUVEC proliferation, CellTiter-Glo luminescence, 72 h; at 10 µM; stronger effect = lower value. The procedure, abridged: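 System – primary HUVEC, no more than 12 passages · Medium – Low-serum (2% FBS) EBM, supplemented · Times – 72 h exposure, 37 °C, 5% CO2, 30 min RT equilibration · Measured by – luminescent ATP assay · Read-out – % viability relative to median vehicle-well signal on each plate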

A short description of assay [5]: growth inhibitors of H69AR lung tumor, primary screen, human, duplicate replicates (AID 580).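 Further: 100% = mean luminescence of untreated wells and 0% = no signal.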 The note with it: H69AR lung tumor cells viability, ATP luminescence, 72 h; at 10 µM; stronger effect = lower value.
A short description of assay [6]: reversal of MRP1-mediated doxorubicin resistance, pilot screen, H69AR cells, doxorubicin co-treatment (AID 601;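 active means viability loss from added drug above about 55%, and viability with drug at most 40%, in both replicates, limit read from the data, passing the limit was not always enough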). To be noted: CellTiter-Glo, 72 h, at 10 µM; for differential viability (reversal): stronger effect = higher value.
Assay [7] is described as follows: 384-well plate pilot, post-Golgi transport modulator project, inhibition of yeast transport mutant growth (AID 636; in the data active means inhibition above about 31%). To be noted: absorbance 615 nm, about 18 h, stronger effect = higher value.
Assay [8] can be described thus: growth suppression of yeast trafficking mutant, preliminary HTS, modulators of trafficking downstream of Golgi apparatus project, 1536-format plate, OD 615 nm (AID 637; in the data active means inhibition above about 30%). The note with it: yeast transport mutant growth, absorbance 615 nm, 18 h; stronger effect = higher value.
Where [9] appears, read: H69AR cells + 2 uM doxorubicin, measured here: viability with 2 uM doxorubicin, stronger effect = lower value.
Where [10] appears, read: H69AR cells, compound alone cytotoxicity.

SMILES strings stand for the structures. Active and inactive are the calls of the source.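 How the source made its calls, unless noted: active means viability at or under a set limit in both replicates, limit being median viability minus 3 SD (cut at about 48% in these data, passing the limit was not always enough); inconclusive means at or under the limit in just one replicate; inactive means at or above the limit in both replicates.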

In general, viability refers to a read-out of living cells in per cent, often relative to untreated cells. As a reminder, the inhibition is the drop in the measured response relative to a control, in per cent. As to `C#CCSc1nnc(-c2ccccc2)c(=O)[nH]1`, the viability in assay [1] is 92.5%; in assay [3] it was 92.5% (inactive); in assay [4], 89.4% (inactive); in assay [5] it was 94.7% (inactive); in assay [6] (setting [9]), 91.5%; in assay [6] (setting [10]), 94.7%. In addition, the Her2 level in assay [2] is 91% (inactive). In assay [6] (H69AR cells + 2 uM doxorubicin), the differential viability (reversal) was 3.12% (inactive). In addition, the results for the inhibition in assay [7] and in assay [8] were -3.92% (inactive) and -5.9% (inactive), respectively.
Consider `CN1C(=O)C2(NCCc3c2[nH]c2ccccc32)c2ccccc21` (stereo not given), for which the viability in assay [1] is 114%; in assay [3], 114% (inactive); in assay [4], 86.8% (inactive); in assay [5] it was 109% (inactive); in assay [6] (setting [9]), 96%; in assay [6] (setting [10]), 109%. For the same compound, in assay [2], the Her2 level is 100% (inactive). Moreover, in assay [6] (H69AR cells + 2 uM doxorubicin), the differential viability (reversal) is 12.9% (inactive). Further, the values for the inhibition in assay [7] and in assay [8] were -3.82% (inactive) and 6.07% (inactive), respectively.
As to `CCOCCCNCC(=O)N1CCN(S(=O)(=O)c2ccc(C)cc2)CC1`, the viability in assay [1] was 90%; in assay [3], 90% (inactive); in assay [4], 96.2% (inactive); in assay [5], 101% (inactive); in assay [6] (setting [9]), 89.4%; in assay [6] (setting [10]), 101%. In addition, the Her2 level in assay [2] is 99.5% (inactive). Further, the differential viability (reversal) in assay [6] (H69AR cells + 2 uM doxorubicin) was 12% (inactive). Also, the inhibition in assay [7] is -6.18% (inactive); in assay [8], -1.45% (inactive).
As to `COC(=O)c1cc(NC(=O)C2COc3ccccc3O2)cc(C(=O)OC)c1` (stereo not given), the viability in assay [1] was 106%; in assay [3], 106% (inactive); in assay [4], 91.1% (inactive); in assay [5] it was 84.2% (inactive); in assay [6] (setting [9]), 74%; in assay [6] (setting [10]), 84.2%. The Her2 level in assay [2] was 86% (inactive). The differential viability (reversal) in assay [6] (H69AR cells + 2 uM doxorubicin) is 10.2% (inactive). For the same compound, the inhibition was -5.6% (inactive) in assay [7] and 0.32% (inactive) in assay [8].
With `Cc1ccc(-c2cc(C(=O)N3CCCC3)no2)cc1`, the viability in assay [1] was 93.5%; in assay [3], 93.5% (inactive); in assay [4], 96% (inactive); in assay [5], 95.1% (inactive); in assay [6] (setting [9]), 93.1%; in assay [6] (setting [10]), 95.1%. Besides, the Her2 level in assay [2] is 106% (inactive). Also, the differential viability (reversal) in assay [6] (H69AR cells + 2 uM doxorubicin) was 2% (inactive). The inhibition was -2.11% (inactive) in assay [7] and -5.16% (inactive) in assay [8].
`COc1ccc(Cl)c(NCCC(=O)O)c1`: the viability in assay [1] was 88%; in assay [3], 88% (inactive); in assay [4], 98.6% (inactive); in assay [5], 95.6% (inactive); in assay [6] (setting [9]) it was 88.5%; in assay [6] (setting [10]), 95.6%. For the same compound, the Her2 level in assay [2] is 107% (inactive). For the same compound, the differential viability (reversal) in assay [6] (H69AR cells + 2 uM doxorubicin) is 7.1% (inactive). Further, the inhibition is -1.37% (inactive) in assay [7] and 9.37% (inactive) in assay [8].
For `O=C(c1cccc(Cl)c1)N1CCN(Cc2ccncc2)CC1`, the viability in assay [1] was 92%; in assay [3] it was 92% (inactive); in assay [4], 96.2% (inactive); in assay [5], 105% (inactive); in assay [6] (setting [9]), 95.8%; in assay [6] (setting [10]), 105%. Besides, the Her2 level in assay [2] was 96.5% (inactive). Also, in assay [6] (H69AR cells + 2 uM doxorubicin), the differential viability (reversal) is 9.47% (inactive). Further, the figures for the inhibition in assay [7] and in assay [8] were -0.27% (inactive) and 6.89% (inactive), respectively.
As to `CCOC(=O)COc1ccc(S(=O)(=O)Nc2ccc3c(c2)OCO3)cc1`, the viability in assay [1] is 164%; in assay [3], 164% (inactive); in assay [4], 10.4% (active); in assay [5], 91% (inactive); in assay [6] (setting [9]) it was 92.1%; in assay [6] (setting [10]), 91%. Moreover, the Her2 level in assay [2] is 113% (inactive). Besides, the differential viability (reversal) in assay [6] (H69AR cells + 2 uM doxorubicin) is -1.11% (inactive). The results for the inhibition in assay [7] and in assay [8] were -4.21% (inactive) and 9.02% (inactive), respectively.
As for `O=C(Nc1nnc(COc2ccc(F)cc2)s1)c1cccs1`, the viability is 107% in assay [1]; 107% (inactive) in assay [3]; 60% (inactive) in assay [4]; 106% (inactive) in assay [5]; 84.9% in assay [6] (setting [9]); 106% in assay [6] (setting [10]). In assay [2], the Her2 level was 88.5% (inactive). For the same compound, in assay [6] (H69AR cells + 2 uM doxorubicin), the differential viability (reversal) is 21.3% (inactive). In addition, the inhibition in assay [7] is -6.93% (inactive); in assay [8], -0.48% (inactive).
Turning to `COc1cc(OC)cc(OCC(O)Cn2cnc(-c3ccccc3)c2)c1` (stereo not given), the viability in assay [1] was 90%; in assay [3] it was 90% (inactive); in assay [4] it was 88% (inactive); in assay [5], 83.8% (inactive); in assay [6] (setting [9]), 95.2%; in assay [6] (setting [10]) it was 83.8%. In addition, the Her2 level in assay [2] was 84% (inactive). Besides, in assay [6] (H69AR cells + 2 uM doxorubicin), the differential viability (reversal) is -11.4% (inactive). Further, the inhibition was 3.64% (inactive) in assay [7] and -2.13% (inactive) in assay [8].
For `O=c1[nH]c(SCc2cc(=O)n3ccccc3n2)nc2c1CCC2`, the viability is 101% in assay [1]; 101% (inactive) in assay [3]; 74.7% (inactive) in assay [4]; 85.2% (inactive) in assay [5]; 83.6% in assay [6] (setting [9]); 85.2% in assay [6] (setting [10]). Moreover, the Her2 level in assay [2] is 83.5% (inactive). For the same compound, the differential viability (reversal) in assay [6] (H69AR cells + 2 uM doxorubicin) was 1.62% (inactive). For the same compound, the inhibition in assay [7] is -2.76% (inactive); in assay [8], -2.22% (inactive).
On to `C/C(N)=C(\C#N)C(=O)NCCc1ccccn1`, for which the viability in assay [1] was 81%; in assay [3], 81% (inactive); in assay [4] it was 108% (inactive); in assay [5], 114% (inactive); in assay [6] (setting [9]), 107%; in assay [6] (setting [10]), 114%. Besides, the Her2 level in assay [2] was 102% (inactive). In addition, the differential viability (reversal) in assay [6] (H69AR cells + 2 uM doxorubicin) was 7.44% (inactive). Besides, the inhibition in assay [7] is -1.45% (inactive); in assay [8], 1.48% (inactive).
Take `O=C(CCCc1cccs1)Nc1nc2c(s1)CCCC2`: the viability in assay [1] was 86.5%; in assay [3], 86.5% (inactive); in assay [4], 55.3% (inactive); in assay [5], 84.5% (inactive); in assay [6] (setting [9]), 81.7%; in assay [6] (setting [10]), 84.5%. Further, the Her2 level in assay [2] was 74% (inactive). Also, the differential viability (reversal) in assay [6] (H69AR cells + 2 uM doxorubicin) is 2.73% (inactive). The inhibition in assay [7] is -9.19% (inactive); in assay [8], 0.82% (inactive).
For `COc1ccccc1OCC(=O)NCC1CCCCC1`, the viability in assay [1] is 94.5%; in assay [3], 94.5% (inactive); in assay [4], 93.2% (inactive); in assay [5], 109% (inactive); in assay [6] (setting [9]) it was 85.2%; in assay [6] (setting [10]), 109%. The Her2 level in assay [2] was 114% (inactive). The differential viability (reversal) in assay [6] (H69AR cells + 2 uM doxorubicin) was 23.4% (inactive). The inhibition in assay [7] was -3.29% (inactive); in assay [8], -9.33% (inactive).
As for `Cn1c(C(=O)NCC2CCCO2)cc2c(=O)[nH]c3ccccc3c21` (stereo not given), the viability in assay [1] is 81%; in assay [3], 81% (inactive); in assay [4], 108% (inactive); in assay [5], 88.4% (inactive); in assay [6] (setting [9]) it was 83.8%; in assay [6] (setting [10]) it was 88.4%. For the same compound, the Her2 level in assay [2] was 98% (inactive). The differential viability (reversal) in assay [6] (H69AR cells + 2 uM doxorubicin) is 4.57% (inactive). The results for the inhibition in assay [7] and in assay [8] were -4.67% (inactive) and -7.05% (inactive), respectively.
Regarding `COc1ccc(CC(=O)OCC(=O)NC(=O)NC2CCCCC2)cc1`, the viability in assay [1] is 96.5%; in assay [3] it was 96.5% (inactive); in assay [4] it was 100% (inactive); in assay [5] it was 92.4% (inactive); in assay [6] (setting [9]), 93%; in assay [6] (setting [10]), 92.4%. Moreover, the Her2 level in assay [2] is 94% (inactive). In addition, the differential viability (reversal) in assay [6] (H69AR cells + 2 uM doxorubicin) is -0.595% (inactive). Further, the inhibition was -5.13% (inactive) in assay [7] and -0.73% (inactive) in assay [8].
